Rows were chosen to be rich in hits. Some 3.7% of all compounds tested hit in one or more screens of this group.
Kir21 inh: inhibitors of mouse Kir2.1 inward-rectifier potassium channel; Inward rectifier potassium channel 2 (Mus musculus), P35561; HEK293-Kir2.1, FluxOR thallium flux fluorescence; hits give low values; B-score at 10 µM; hit rate 0.85% among 310,000; AID 1672, 2009;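 active = fluorescence ratio B-score at or below minus 3 SD of library scores, with starting-brightness B-score within 2 SD, cut at about -4.2 in these data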;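 note: channel flux triggered by added potassium and thallium sulfate stimulus; B-score of peak minus minimum fluorescence over baseline after thallium stimulus; more negative B-score means stronger Kir2.1 block with less thallium influx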
KCNK9 block: KCNK9 potassium channel inhibitors, primary screen, HEK293 cells, thallium flux. Potassium channel subfamily K member 9 (Homo sapiens), Q9NPC2. FluxOR thallium flux fluorescence; hits give low values. B-score at 10 µM. hit rate 1.2% among 310,000;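 active = ratio B-score over 3 SD below the library mean, with starting fluorescence within 5 SD of its mean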;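 note: negative B-score means less thallium flux so channel inhibition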
KCNK3 block: human KCNK3 channel inhibitors, primary screen, CHO cells, FluxOR thallium flux, B-score; Potassium channel subfamily K member 3 (Homo sapiens), O14649; FluxOR fluorescence; hits give low values; B-score at 10 µM; hit rate 0.84% among 340,000;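 active = B-score under library mean minus 4 SD, starting fluorescence ratio at most library mean plus 5 SD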;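 note: more negative B-score means stronger inhibition of thallium flux through KCNK3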
KCNQ1 block: inhibitors of human KCNQ1 channel, primary screen, cell-based, thallium flux, high-throughput; CHO-K1 KCNQ1, FluxOR thallium flux fluorescence; hits give high values; Potassium voltage-gated channel subfamily KQT member 1 (Homo sapiens), P51787; B-score at 10 µM; AID 2642, 2010; hit rate 1.3% among 310,000;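 active = compounds whose thallium flux B-score, printed positive for inhibition, exceeds three library SD while starting fluorescence stays within three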;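 note: channel opened by potassium depolarization with thallium stimulus after 20 min compound exposure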
Target sequence (P51787 whole entry, looked up): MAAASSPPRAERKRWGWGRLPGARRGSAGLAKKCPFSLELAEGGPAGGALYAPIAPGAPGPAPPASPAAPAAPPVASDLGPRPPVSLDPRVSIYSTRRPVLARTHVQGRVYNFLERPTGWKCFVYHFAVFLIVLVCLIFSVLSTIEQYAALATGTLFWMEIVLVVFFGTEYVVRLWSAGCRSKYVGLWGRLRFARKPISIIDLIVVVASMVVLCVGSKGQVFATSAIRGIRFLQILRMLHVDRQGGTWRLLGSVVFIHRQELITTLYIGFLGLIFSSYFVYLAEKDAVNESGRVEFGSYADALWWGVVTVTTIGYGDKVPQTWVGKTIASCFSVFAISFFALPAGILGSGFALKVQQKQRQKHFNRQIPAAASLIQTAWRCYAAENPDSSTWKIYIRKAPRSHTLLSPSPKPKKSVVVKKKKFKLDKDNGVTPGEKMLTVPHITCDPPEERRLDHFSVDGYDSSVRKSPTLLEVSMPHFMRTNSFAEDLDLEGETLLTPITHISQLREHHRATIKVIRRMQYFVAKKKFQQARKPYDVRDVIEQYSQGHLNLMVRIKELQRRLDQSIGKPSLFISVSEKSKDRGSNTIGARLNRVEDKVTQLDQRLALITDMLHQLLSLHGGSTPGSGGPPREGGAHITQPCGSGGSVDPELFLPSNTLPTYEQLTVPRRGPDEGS
KCNQ1 pot: potentiators or activators of KCNQ1 channel, primary screen, cell-based, thallium flux, high-throughput; CHO-K1 KCNQ1, thallium flux FluxOR fluorescence; hits give high values; B-score at 10 µM; hit rate 0.35% among 310,000; AID 2648, 2010;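 active = fluorescence ratio B-score, a plate-corrected score, at least three library SD, with initial intensity B-score within 5 SD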
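System: CHO-K1 cells stably expressing KCNQ1 / Medium: assay buffer for compound exposure, DMSO matched across wells / Reagent: thallium- and potassium-containing depolarizing buffer / Compound: one concentration, matched DMSO / Incubation: 20 min compound pretreatment at room temperature / Measured by: kinetic FluxOR fluorescence, 10 s baseline plus 110 s post-stimulus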
hERG protect: hERG rescue from dofetilide block, primary screen, cell-based, CHO-hERG, FluxOR thallium flux, dofetilide IC70; activation (rescue from dofetilide block), less the hit threshold, % at 10 µM; hit rate 0.51% among 310,000; Voltage-gated inwardly rectifying potassium channel KCNH2 (Homo sapiens), Q12809; dofetilide IC70 present;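 active = activation above the mean of controls blocked by dofetilide plus 5 SD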;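 note: thallium influx through hERG after potassium depolarization seen as dye fluorescence rise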
KCNK9 inh conf: KCNK9 potassium channel inhibitors, confirmation, HEK293 cells, thallium flux, duplicate. shares compounds with KCNK9 block. FluxOR thallium flux fluorescence. inhibition, % at 10 µM. hit rate 43% among 4,900. AID 492992, 2010;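 active = thallium signal inhibited by more than 5 SD of the compound-free buffer control wells, on both duplicate plates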
Kir2-1 spec: mouse Kir2.1 channel inhibition, confirmation, selectivity assay for KCNK9 modulator project, cell-based, HEK293, thallium flux | Kir2.1 cells, FluxOR thallium flux fluorescence | inhibition, % at 10 µM | hit rate 4% among 4,900 | AID 492993, 2010 | shares compounds with KCNK9 block;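 active = thallium signal drop more than 5 SD beyond the mean of the no-compound control wells, seen in both duplicate plates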;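 note: signal is fluorescence rise after thallium addition divided by baseline fluorescence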
HEK293 Tl ctr: thallium flux in non-induced HEK293 cells, confirmation, counter-screen for KCNK9 inhibitor project, cell-based, second counter screen, non-induced KCNK9-HEK293. shares compounds with KCNK9 block. FluxOR thallium flux. inhibition, % at 10 µM. hit rate 40% among 4,900. AID 492997, 2010;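 active = thallium signal drop beyond 5 SD of the untreated control mean, on both duplicate plates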
A number is an active result; 0 = inactive; - = no result shown.

SMILES	Kir21 inh	KCNK9 block	KCNK3 block	KCNQ1 block	KCNQ1 pot	hERG protect	KCNK9 inh conf	Kir2-1 spec	HEK293 Tl ctr
COc1ccc(OCc2cc(C(=O)N3CCN(C4CCCC4)CC3)no2)c(Cl)c1	0	0	0	0	0	0	0	0	0
CN1CCN(C(=O)/C(=C/c2ccc([N+](=O)[O-])cc2)NC(=O)c2ccccc2)CC1	0	0	0	0	0	0	-	-	-
CCOC(=O)c1ccccc1NC(=O)COC(=O)CCNS(=O)(=O)c1cccs1	-	-	0	-	-	-	-	-	-
CC(C)(C)c1cc(NCCCn2ccnc2)n2ncc(-c3ccc(Cl)cc3)c2n1	0	0	0	0	0	0	-	-	-
COc1ccc(-c2nn(-c3ccccc3)cc2CNC(=O)c2cccc([N+](=O)[O-])c2)cc1	0	-11	0	0	0	0	52%	0	30%
Cc1ccc(NC(=O)CSc2ccccc2NC(=O)c2ccccc2Cl)cc1Cl	0	-9.73	0	0	0	0	55.5%	0	0
CC(=O)N1N=C(c2ccc(C)cc2)OC1c1ccc(C)cc1 (centres undefined)	0	0	0	0	0	0	-	-	-
Cc1cc(C(=O)NNC(=O)CCCOc2ccccc2)c(C)o1	0	0	0	0	0	0	-	-	-
Cc1cccc(NC(=S)N/N=C2/CCCCc3ccccc32)c1	0	0	0	0	0	5.8	0	0	0
COc1ccc(-c2noc(CN3CCCCC3)n2)cc1OC	0	0	0	0	0	0	-	-	-
C[C@@H]1CCC[C@@]2(O[C@H](CCO)C[C@H](O)[C@H]2O)O1	0	0	0	0	0	0	-	-	-
COc1cccc(NC(=S)N(CCCN2CCOCC2)C(C)c2cc3cccc(OC)c3o2)c1 (centres undefined)	0	0	0	0	0	0	-	-	-
Cc1ccc(C)n1-c1nn(S(=O)(=O)c2cccc(C(F)(F)F)c2)c2cccc(F)c12	0	-14	0	0	0	0	60%	0	30%
Cc1ccc(OCc2cc(C(=O)N3CCC(c4ccccc4Cl)C3)no2)cc1C (centres undefined)	0	0	0	0	0	0	0	0	0
CCOC(=O)c1ccccc1-n1nnnc1C	0	0	0	0	0	0	-	-	-
Cc1cc2nc(C(C)(C)C)cc(N)n2n1	0	0	0	0	0	0	-	-	-
CC(C)C[C@@H](CO)N1CCN(Cc2cccnc2)CCC1=O	0	0	0	0	0	0	-	-	-
Cc1ccc(S(=O)(=O)n2nc(-n3c(C)ccc3C)c3c(F)cccc32)c2ccccc12	0	0	0	0	0	0	-	-	-
O=C(CN(C(=O)CCC(=O)Nc1ccccn1)c1ccc2c(c1)OCO2)NCc1ccc(F)cc1	0	0	0	0	0	0	-	-	-
COc1cccc(/C=N/NC(=O)c2csc(-n3nc(C)cc3C(F)(F)F)n2)c1	0	-15	0	0	0	0	0	0	0

Bioassay records: PubChem, Johns Hopkins Ion Channel Center
